These results are taken from ChEMBL document CHEMBL5331120, “Stapled β-Hairpin Antimicrobial Peptides with Improved Stability and Activity against Drug-Resistant Gram-Negative Bacteria” (J Med Chem, 2023).

≈ marks a conversion by molar mass, not a printed value. Calls of active or inactive are those of the source. The calls are words filed in the database; no cut-off is given here. Some results are limits rather than exact numbers.

For one series, the system named is Staphylococcus aureus. Nature of the series: Antimicrobial activity against Staphylococcus aureus ATCC 29737 assessed as inhibition of bacterial growth incubated for 18 hrs by broth microdilution method. The format is functional, organism-based. In short, it runs like this:
(§1)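 Standard broth microdilution in MHB. Overnight culture (37 °C, 120 rpm) adjusted to OD600 0.07 and diluted 1000× to 3 × 10^5 CFU/mL. Peptides serially diluted in triplicate, 18 h at 37 °C with 120 rpm shaking. Growth read as OD600; MIC is the lowest concentration with no visible growth. Colistin served as control for Gram-negatives, vancomycin for S. aureus.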

A further series has as its system Pseudomonas aeruginosa. As to the kind of experiment: Antimicrobial activity against Pseudomonas aeruginosa ATCC 9027 assessed as inhibition of bacterial growth incubated for 18 hrs by broth microdilution method. The format is functional. Put shortly:
as §1
In general terms: Dilution methods test growth across graded concentrations, often in twofold steps.

The test system of series [1] is Escherichia coli. Nature of the series: Antimicrobial activity against Escherichia coli ATCC 25922 assessed as inhibition of bacterial growth incubated for 18 hrs by broth microdilution method. The format is functional. In short, it runs like this: as §1
Series [2] deals with Escherichia coli. Nature of the series: Antimicrobial activity against colistin resistant Escherichia coli clinical isolate R1 harboring mcr-1 gene assessed as inhibition of bacterial growth incubated for 18 hrs by broth microdilution method. The class given is functional, organism-based. In short, it runs like this: (§2)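 Overnight MHB culture (37 °C, 120 rpm) adjusted to OD600 0.07 (~10^8 CFU/mL), then diluted 1000× to 3 × 10^5 CFU/mL. Peptides serially diluted with the bacterial suspension in triplicate, shaken at 37 °C, 120 rpm for 18 h, then OD600 read. MIC is the lowest concentration with no visible growth. Colistin as positive control.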

Series [3] relates to Escherichia coli. Nature of the series: Antimicrobial activity against colistin/carbapenem resistant Escherichia coli clinical isolate R2 harboring mcr-1 and NDM-1 gene assessed as inhibition of bacterial growth incubated for 18 hrs by broth microdilution method. The format is functional, organism-based. Put shortly: as §2
A further series relates to Erythrocyte. As to the kind of experiment: Hemolytic activity in human RBC upto 128 uM incubated for 1 hr by absorbance based analysis. The class given is toxicity, cell-based. In short, it runs like this:
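Washed human RBCs from healthy volunteers at 4% in PBS. Peptide at 4–128 μM, 37 °C for 1 h. Supernatant after 1000g, 10 min spin read at OD540. 1% Triton X-100 gave full lysis; % hemolysis derived and HC50 estimated.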

Series [4] relates to Escherichia coli. Nature of the series: Antimicrobial activity against Escherichia coli ATCC 25922 assessed as inhibition of bacterial growth compound pretreated for 1 hr with trypsin and measured after 18 hrs by broth microdilution method. The format is functional, organism-based. Put shortly: (§3)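 Peptide incubated with trypsin at a 1:2000 trypsin/peptide molar ratio (e.g., 1 mM peptide with 0.5 μM trypsin), 37 °C, 1 h. Reaction stopped at 80 °C for 10 min, then serially diluted against E. coli in MHB broth microdilution. Inoculum 3 × 10^5 CFU/mL, 37 °C, 120 rpm, 18 h, read by OD600, triplicates. Fold change in MIC taken versus untreated control.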

A further series concerns the target Trypsin (Homo sapiens, UniProt P07477+P07478+P35030). As to the kind of experiment: Stability of compound assessed as trypsin (unknown origin) mediated compound degradation by measuring parent compound remaining measured after 1.5 hrs by RP-HPLC analysis. The format is ADME, protein assay. As to conditions: trypsin, read-out: Stability. Put shortly:
(§4)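 Peptide with trypsin at a 1:2000 trypsin/peptide molar ratio, 37 °C, sampled at 15, 30, 60 and 90 min. Reaction stopped with an equal volume of 50% acetonitrile/1% TFA. Analysed on C18 RP-HPLC with UV at 220 nm; intact peptide given as % of AUC.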

The test system of series [5] is Escherichia coli. As to the kind of experiment: Antimicrobial activity against Escherichia coli ATCC 25922 assessed as inhibition of bacterial growth incubated for 18 hrs in presence of 10% fetal bovine serum by broth microdilution method. The format is functional, organism-based. In short, it runs like this:
(§5)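 E. coli broth microdilution in MHB containing 10% fetal bovine serum. Inoculum 3 × 10^5 CFU/mL, diluted from an OD600 0.07 suspension. Incubated 18 h at 37 °C with 120 rpm shaking, OD600 read, triplicates. Fold change in MIC calculated against control MIC.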

The subject of series [6] is Cell membrane. Nature of the series: Induction of outer membrane permeabilization in Escherichia coli ATCC 25922 assessed as NPN uptake at 1 times MIC incubated for 1 hr by fluorescence based microplate reader analysis relative to control. In short, it runs like this:
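Exponential-phase cells washed twice in PBS pH 7, resuspended to OD600 0.4; equal volume 40 μM NPN added, then equal volume peptide (4, 8, 16 μM). Incubated 1 h at 37 °C with shaking. Fluorescence ex 355/em 405 nm; % uptake relative to no-compound (F0) and colistin 100 μM control (Fmax). Three repeats.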

For series [7], the system named is Cell membrane. As to the kind of experiment: Induction of inner membrane permeabilization in Escherichia coli ATCC 25922 assessed as SYTOX green uptake at 1 times MIC incubated for 1 hr by fluorescence based microplate reader analysis relative to control. In short, it runs like this:
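Exponential-phase cells washed twice in PBS pH 7, resuspended to OD600 0.4; equal volume SYTOX green (4 μM) added, 5 min. Peptide added (4, 8, 16 μM), 1 h at 37 °C with shaking. Fluorescence ex 488/em 523 nm; % uptake computed from untreated (F0) and positive-control peptide BTT1 (Fmax) signals. Three repeats.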

Series [8] relates to Escherichia coli. Nature of the series: Induction of membrane morphological changes in Escherichia coli ATCC 25922 at 16 uM measured after 1 hr by TEM analysis. The format is functional, organism-based.
Series [9] has as its system Escherichia coli. Nature of the series: Induction of membrane morphological changes in Escherichia coli ATCC 25922 at 16 uM measured after 3 to 6 hrs by TEM analysis. The class given is functional, organism-based. The note with it: time 3-6 hrs.
For series [10], the system named is Escherichia coli. As to the kind of experiment: Bactericidal activity against Escherichia coli ATCC 25922 assessed as cell killing at 1 times MIC measured after 6 hrs relative to control. The class given is functional. In short, it runs like this:
(§6)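 Time-kill against E. coli ATCC 25922 at 1× and 2× MIC, counted as CFU/mL over time. Limit of detection 50 CFU/mL; experiments repeated two times.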

Series [11] deals with Escherichia coli. As to the kind of experiment: Bactericidal activity against Escherichia coli ATCC 25922 assessed as cell killing at 2 times MIC measured after 3 hrs relative to control. The format is functional. In short, it runs like this:
as §6

The test system of series [12] is Escherichia coli. As to the kind of experiment: Antimicrobial activity against colistin resistant Escherichia coli clinical isolate R1 harboring mcr-1 gene assessed as fold increase in MIC incubated for 18 hrs by broth microdilution method relative to control. The class given is functional.
The test system of series [13] is Escherichia coli. Nature of the series: Antimicrobial activity against colistin/carbapenem resistant Escherichia coli clinical isolate R2 harboring mcr-1 and NDM-1 gene assessed as fold increase in MIC incubated for 18 hrs by broth microdilution method relative to control. The format is functional.
Series [14] deals with Escherichia coli. As to the kind of experiment: Antimicrobial activity against colistin/carbapenem resistant Escherichia coli clinical isolate R3 harboring NDM-7 and OXA-181 gene assessed as fold increase in MIC incubated for 18 hrs by broth microdilution method relative to control. The class given is functional.
The subject of series [15] is Escherichia coli. Nature of the series: Antimicrobial activity against Escherichia coli ATCC 25922 assessed as fold increase in MIC compound pretreated for 1 hr with trypsin and measured after 18 hrs by broth microdilution method relative to control. The class given is functional. The note with it: trypsin pretreatment 1 hr; MIC measured after 18 hrs. Put shortly: as §3

A short description of series [16]: Stability of compound assessed as trypsin (unknown origin) mediated compound degradation by measuring parent compound remaining measured after 1 hr by RP-HPLC analysis. As to conditions: human, read-out: Stability. The format is ADME, protein assay. Put shortly: as §4
The test system of series [17] is Escherichia coli. Nature of the series: Antimicrobial activity against Escherichia coli ATCC 25922 assessed as fold increase in MIC incubated for 18 hrs in presence of 10% fetal bovine serum by broth microdilution method relative to control. The format is functional. In short, it runs like this: as §5
The test system of series [18] is Escherichia coli. As to the kind of experiment: Antimicrobial activity against Escherichia coli ATCC 25922 assessed as fold increase in MIC incubated for 18 hrs in presence of NaCl by broth microdilution method relative to control. The class given is functional. Put shortly: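 MHB broth microdilution against E. coli with 150 mM NaCl added to the medium. Inoculum 3 × 10^5 CFU/mL, 37 °C, 120 rpm, 18 h, OD600 read, triplicates. MIC fold change taken relative to control.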

Take `CC(C)C[C@@H]1NC(=O)[C@H](CCCCN)NC(=O)CNC(=O)C2CCCN2C(=O)[C@H](CCCCN)NC(=O)[C@H](CC(C)C)NC(=O)[C@H](CCCCN)NC(=O)[C@H](CC(C)C)NC(=O)[C@H](CCCCN)NC(=O)[C@@H](N)CC/C=C/CC[C@@H](C(=O)O)NC(=O)[C@H](CCCCN)NC(=O)[C@H](CC(C)C)NC(=O)[C@H](CCCCN)NC1=O` (single isomer, unassigned): the result in the series on Staphylococcus aureus and in the series on Escherichia coli [8] was inactive. The MIC with Pseudomonas aeruginosa and with Escherichia coli [1] was 8 µM (≈ 12.7 µg/mL) each time. The outcome in the series with Escherichia coli [2], with Escherichia coli [3], with Escherichia coli [4], with Escherichia coli [5] and with Escherichia coli [9] was Active. The Activity entry is “Non-Toxic” in the series on Erythrocyte; 70% in the series on Cell membrane [6]; 80% in the series with Cell membrane [7]; 100% with Escherichia coli [10]; 100% with Escherichia coli [11]. In addition, the remaining at 1.5 h on Trypsin is greater than 40%.
For H-LKLKLKPGKLKLKL-OH, the outcome with Staphylococcus aureus was inactive. Further, the “fold change (FC)” value in the series with Escherichia coli [12] was “>=8”; in the series on Escherichia coli [13] it was “>=8”; in the series on Escherichia coli [14], “>=8”; with Escherichia coli [15] it was 8; in the series on Escherichia coli [17], 8; with Escherichia coli [18], 32. Also, the remaining at 1 h in series [16] is less than 10%. The Activity in the series on Cell membrane [6] amounted to 40%; in the series with Cell membrane [7] it was 80%.

The term MIC denotes the lowest concentration found to suppress growth.
